Screening results as filed in PubChem BioAssay.
The list is not random: actives were taken first. Their share in the collection is about 5.6%.
GRIN3A LBD mod: NR3A (human) ligand-binding domain modulation. NR3A LBD differential scanning fluorimetry, Tm shift; 0% = protein alone, 100% = glycine-bound protein. Tm shift relative to glycine control, % at 25 µM. hit rate 2.5% among 340,000;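 active = melting temperature shift of at least 10% of the positive control shift, at one fixed dose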
aDG glyco up: alpha-DG glycosylation activation; activation, % at 10 µM; hit rate 0.22% among 360,000; Pro5-aDG cells, alpha-DG glycosylation AlphaScreen (IIH6); 0% Pro5, 100% B10-LARGE cell signal;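 active = activation of at least 8% versus controls, or a plate z-score of at least 8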;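 also: Pro5 are CHO cells carrying HIG-tagged alpha-DG that lacks glycosylation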
UPR XBP1 act: activators of adaptive arm of unfolded protein response (XBP1); hit rate 0.33% among 330,000; CHO-XBP1 luciferase reporter, IRE1-XBP1 UPR activation, luminescence; percent of tunicamycin response, DMSO as zero; activation, % at 20 µM;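 active = versus positive control, 20 µM dose yields 30% or more activation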
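Material – CHO cell line with stable XBP1 luciferase reporter · Buffer or medium – F12 plus 10% FBS · Compound – single point, 20 µM final compound, 1% DMSO · Schedule – 16-18 h cell attachment at 37 °C, then 6 h compound exposure · Signal – Steady-Glo luminescence read · Benchmarks – high control tunicamycin 10 µg/mL final, low control DMSO vehicle only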
CHOP UPR activ: apoptotic UPR (CHOP) activation; CHO-CHOP luciferase reporter, luminescence; percent of tunicamycin response over DMSO baseline; activation, % at 10 µM; hit rate 0.34% among 330,000; AID 449763;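 active = at 10 µM dose, activation of 40% or more, normalized to positive control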
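assay system = CHO CHOP reporter cells | amount = 500 CHO-CHOP cells per well | buffer or medium = F12 with 10% FBS | incubation = 16-18 h cell attachment, then 6 h compound exposure, 37 °C | detection = luminescence read with Steady-Glo | read-out = percent activation relative to tunicamycin control | controls = tunicamycin high control, DMSO low control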
CHOP inhibitor: inhibitors of CHOP induction in ER stress response | inhibition, % at 10 µM | CHO-K1 CHOP-promoter luciferase, tunicamycin-induced, 15-18 h | hit rate 3.8% among 220,000;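 active = compounds that reduced the stress-induced luciferase reporter signal by more than about 70% of percent inhibition, limit read from the data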
MPTP block: inhibitors of mitochondrial permeability transition pore | inhibition, % at 10 µM | hit rate 1.4% among 360,000 | AID 602449 | isolated mouse mitochondria, Ca2+ swelling absorbance, 30 min;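 active = inhibition of 50% or more, scaled per plate between neutral and stimulator controls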
CHOP inh conf: confirmation of CHOP induction inhibitors. inhibition, % at 10 µM. CHO-CHOP promoter luciferase reporter, tunicamycin-induced, luminescence. shares compounds with CHOP inhibitor. hit rate 45% among 2,100;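 active = mean of three repeat readings of reporter signal inhibition above a set limit, cut at about 70% in these data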
A number is an active result.

How did Cc1cc(NC(=O)CCC(=O)N(Cc2ccco2)C2(C(=O)NC3CCCCC3)CCCC(C)C2)no1 (stereo not given) do in these assays?
GRIN3A LBD mod: inactive; aDG glyco up: inactive; UPR XBP1 act: inactive; CHOP UPR activ: inactive; MPTP block: inactive

What do the screens show for `CC1(C)COC(c2cc3c(cc2Br)OCO3)OC1`?
GRIN3A LBD mod: inactive; aDG glyco up: inactive; MPTP block: inactive

Results for O=C(N/N=C/c1ccccc1)c1ccc2c(c1)OCO2 ?
GRIN3A LBD mod: inactive; aDG glyco up: inactive; UPR XBP1 act: inactive; CHOP UPR activ: inactive; MPTP block: inactive

How did O=C(OC(C(=O)Nc1cccc(C(F)(F)F)c1)c1ccccc1)C1CCCCC1 (stereo not given) do in these assays?
GRIN3A LBD mod: 13.7; aDG glyco up: inactive; CHOP inhibitor: 106.7; MPTP block: inactive; CHOP inh conf: inactive

What do the screens show for `Cc1cccc(COc2ccc(S(=O)(=O)N3CCOCC3)cc2[N+](=O)[O-])c1`?
GRIN3A LBD mod: inactive; aDG glyco up: inactive; UPR XBP1 act: inactive; CHOP UPR activ: inactive; MPTP block: inactive

What do the screens show for `Cc1cc(/C=c2/sc3nc4ccccc4n3c2=O)c(C)n1-c1ccccn1`?
GRIN3A LBD mod: inactive; aDG glyco up: inactive; UPR XBP1 act: inactive; CHOP UPR activ: inactive; CHOP inhibitor: 107; MPTP block: inactive; CHOP inh conf: 118

Results for Cc1cc(C)nc(SCc2ccc(C(=O)N/N=C3\CCCC(=O)C3)cc2)n1 ?
GRIN3A LBD mod: inactive; aDG glyco up: inactive; UPR XBP1 act: inactive; CHOP UPR activ: inactive; CHOP inhibitor: inactive; MPTP block: inactive

How did CC(C)COC(=O)c1cccc2c1-c1ccccc1/C2=N\O do in these assays?
GRIN3A LBD mod: inactive; aDG glyco up: inactive; UPR XBP1 act: inactive; CHOP UPR activ: inactive; CHOP inhibitor: 101; MPTP block: inactive; CHOP inh conf: inactive

What do the screens show for `CC(=O)c1ccc(NC(=O)C(C)Sc2nnc(C3CCCCC3)o2)cc1` (stereo not given)?
UPR XBP1 act: inactive; CHOP UPR activ: inactive

How did O=c1[nH]c(=O)n(Cc2ccco2)c2c1C(C(F)(F)F)(C(F)(F)F)N=C(c1ccc(F)cc1)N2 do in these assays?
GRIN3A LBD mod: inactive; aDG glyco up: inactive; UPR XBP1 act: inactive; CHOP UPR activ: inactive; CHOP inhibitor: 100; MPTP block: inactive; CHOP inh conf: 87

Results for Cc1cc(/C=N/Nc2nc(N)ncc2[N+](=O)[O-])c(C)n1-c1cccc(C(F)(F)F)c1 ?
UPR XBP1 act: inactive; CHOP UPR activ: inactive; CHOP inhibitor: 98; CHOP inh conf: 96

What do the screens show for `c1ccc(-c2nnc(-c3c[nH]c4ccccc34)nc2-c2ccccc2)cc1`?
GRIN3A LBD mod: inactive; aDG glyco up: inactive; UPR XBP1 act: inactive; CHOP UPR activ: inactive; CHOP inhibitor: inactive; MPTP block: inactive

Results for O=C(Cc1csc(-c2ccccc2)n1)Nc1ccc(C(F)(F)F)cc1 ?
GRIN3A LBD mod: 13; aDG glyco up: inactive; UPR XBP1 act: inactive; CHOP UPR activ: inactive; CHOP inhibitor: 83; MPTP block: inactive

How did Cc1ccc(S(=O)(=O)N2C[C@@H]3c4ccccc4N(S(=O)(=O)c4ccc(C)cc4)[C@@H]3[C@@H](C)C2CC(=O)c2ccccc2)cc1 (stereo not given in full) do in these assays?
GRIN3A LBD mod: inactive; aDG glyco up: inactive; UPR XBP1 act: inactive; CHOP UPR activ: inactive; MPTP block: inactive

How did CN(Cc1nccs1)C(=O)C1CCC(=O)N(CCc2ccc(Cl)cc2)C1 (stereo not given) do in these assays?
GRIN3A LBD mod: inactive; aDG glyco up: inactive; UPR XBP1 act: inactive; CHOP UPR activ: inactive; MPTP block: inactive

What do the screens show for `CCOc1ccc(OCCSc2nc3ccccc3[nH]2)cc1`?
GRIN3A LBD mod: inactive; aDG glyco up: inactive; UPR XBP1 act: inactive; CHOP UPR activ: inactive; CHOP inhibitor: inactive; MPTP block: inactive

How did Cc1ccc(C(C)C)c(OCC(=O)NN=C(CCl)CCl)c1 do in these assays?
UPR XBP1 act: inactive; CHOP UPR activ: inactive; CHOP inhibitor: 106.2; CHOP inh conf: inactive

What do the screens show for `C[C@@H]1CC=C[C@H]2[C@H]1C(=O)N(Cc1ccccc1)[C@H]2c1ccc2ccccc2c1Br`?
GRIN3A LBD mod: inactive; aDG glyco up: inactive; UPR XBP1 act: inactive; CHOP UPR activ: inactive; CHOP inhibitor: 98; MPTP block: inactive; CHOP inh conf: inactive

How did COc1cc(NS(=O)(=O)c2ccc(NC(=S)NC(=O)c3sc4ccccc4c3Cl)cc2)ncn1 do in these assays?
GRIN3A LBD mod: inactive; aDG glyco up: inactive; CHOP inhibitor: 100; MPTP block: inactive; CHOP inh conf: inactive

How did O=S(=O)(NCc1ccc(F)cc1)c1ccccc1Br do in these assays?
GRIN3A LBD mod: inactive; aDG glyco up: inactive; UPR XBP1 act: inactive; CHOP UPR activ: inactive; MPTP block: inactive

How did Nc1c2nc(-c3ccccc3)[nH]c(=O)c2nc(=O)n1-c1ccccc1 do in these assays?
GRIN3A LBD mod: inactive; aDG glyco up: inactive; UPR XBP1 act: inactive; CHOP UPR activ: inactive; CHOP inhibitor: 102.7; MPTP block: inactive; CHOP inh conf: inactive

Results for COCCn1c(SCC(=O)Nc2sccc2C(N)=O)nc2cc(Cl)ccc2c1=O ?
GRIN3A LBD mod: 37; aDG glyco up: inactive; UPR XBP1 act: inactive; CHOP UPR activ: inactive; CHOP inhibitor: inactive; MPTP block: inactive

What do the screens show for `COc1oc(-c2ccc(Cl)cc2)nc1C(F)(F)F`?
GRIN3A LBD mod: inactive; aDG glyco up: inactive; UPR XBP1 act: inactive; CHOP UPR activ: inactive; CHOP inhibitor: 103; MPTP block: inactive; CHOP inh conf: 71

Results for C/C=C/C=N/Nc1nc(-c2ccc([N+](=O)[O-])cc2)cs1 ?
GRIN3A LBD mod: inactive; aDG glyco up: inactive; UPR XBP1 act: inactive; CHOP UPR activ: inactive; CHOP inhibitor: 98; MPTP block: inactive; CHOP inh conf: inactive

What do the screens show for `O=C(NC(=S)NC12CC3CC(CC(C3)C1)C2)c1ccc(F)cc1`?
GRIN3A LBD mod: inactive; aDG glyco up: inactive; UPR XBP1 act: inactive; CHOP UPR activ: inactive; MPTP block: inactive

Results for N#CC1=C(N)C(C#N)(C#N)C(c2cccnc2)C2CC(c3ccccc3)CC=C12 (stereo not given) ?
GRIN3A LBD mod: inactive; aDG glyco up: inactive; UPR XBP1 act: inactive; CHOP UPR activ: inactive; CHOP inhibitor: 96; MPTP block: inactive; CHOP inh conf: inactive

What do the screens show for `COc1cc2c(cc1OC)C(COc1ccc(F)cc1)NCC2` (stereo not given)?
GRIN3A LBD mod: 271; aDG glyco up: inactive; UPR XBP1 act: inactive; CHOP UPR activ: inactive; MPTP block: inactive
